Reference: ChEMBL document CHEMBL1154414, “In vitro and in vivo activities of T-705 against arenavirus and bunyavirus infections” (Antimicrob Agents Chemother, 2007)

What was measured:
Format in all cases: functional
Pichinde virus [1] = assay: Antiviral activity against Pichinde virus An 4763 infected Syrian golden hamster assessed as mean serum ALT levels at 50 mg/kg, po twice daily for 7 days administered 72 hrs post viral-challenge measured on day 7 of viral infection measured on day 7 of viral infection
In short: (§1)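 Hamsters were challenged intraperitoneally (bilateral, 65 PFU) and given twice-daily oral gavage doses (0.4% CMC vehicle). Five per group were sacrificed on day 7 and serum was collected. Serum ALT activity was measured by kinetic assay. Three sham-infected animals set the baselines.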

Punta Toro virus [2] = assay: Antiviral activity against 500 PFU Punta Toro virus Adames infected C57BL/6 mouse assessed as mean viral titer per 0.1 mL of serum at 10 mg/kg, po twice daily administered 24 hrs post viral challenge measured on day 3 of viral infection
In short: (§2)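 Mice were infected subcutaneously with PTV and dosed by oral gavage twice daily; 5 per group (10 placebo) were killed on day 3 or 4. Liver homogenate or serum was serially diluted onto triplicate LLC-MK2 monolayers, and CPE was read 6–8 days later. 50% endpoints gave log10 CCID50 per 0.1 g liver or 0.1 ml serum. Detection range was 2.8–9.5; undetectable samples were assigned <2.8.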

Punta Toro virus [3] = assay: Antiviral activity against 50 PFU Punta Toro virus Adames infected C57BL/6 mouse assessed as animals with detectable virus level in serum at 10 mg/kg, po twice daily administered 24 hrs post viral challenge measured on day 3 of viral infection
In short: (§3)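 T-705 was suspended in 0.4% carboxymethylcellulose and given by oral gavage twice daily. Mice were infected subcutaneously with PTV. Five mice per group (10 placebo) were sacrificed on day 3 or 4. Liver homogenate or serum was serially diluted onto triplicate LLC-MK2 monolayers, and CPE was read at 6–8 days. The detection limit was 2.8 log10 CCID50 per 0.1 g liver or 0.1 ml serum.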

Punta Toro virus [4] = assay: Antiviral activity against 5000 PFU Punta Toro virus Adames infected C57BL/6 mouse assessed as mean viral titer per 0.1 mL of serum at 30 mg/kg, po twice daily administered 24 hrs post viral challenge measured on day 3 of viral infection; in short: as §2
Punta Toro virus [5] = assay: Antiviral activity against 500 PFU Punta Toro virus Adames infected C57BL/6 mouse assessed as mean serum ALT levels at 30 mg/kg, po twice daily administered 24 hrs post viral challenge measured on day 3 of viral infection
In short: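 C57BL/6 mice received subcutaneous PTV, then oral gavage twice daily for 5–7 days. T-705 was given in 0.4% CMC and ribavirin in saline. Five mice per group (10 placebo) were killed on day 3 or 4, and serum was collected. ALT activity was measured by kinetic assay. Three sham-infected mice set baselines.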

Pichinde virus [6] = assay: Antiviral activity against Pichinde virus An 4763 infected Syrian golden hamster assessed as mean serum ALT levels at 40 mg/kg, po twice daily for 7 days administered 4 hrs before viral-challenge measured on day 7 of viral infection; in short: as §1
Pichinde virus [7] = assay: Antiviral activity against Pichinde virus An 4763 infected Syrian golden hamster assessed as mean viral titer per 0.1 g of liver at 20 mg/kg, po twice daily for 7 days administered 24 hrs post viral-challenge measured on day 7 of viral infection
In short: (§4)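 Hamsters (groups of 15, placebo 25-30) were dosed orally by gavage twice daily (drug suspended in 0.4% CMC) after bilateral intraperitoneal challenge with 65 PFU. Five per group were killed on day 7. Liver homogenate or serum was serially diluted onto triplicate B-SC-1 wells, CPE was read at 6-8 days, and the 50% endpoint was taken. Range was 2.8-9.5 log10 CCID50/0.1 g or 0.1 ml, with undetectable assigned <2.8.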

Punta Toro virus [8] = assay: Antiviral activity against 50 PFU Punta Toro virus Adames infected C57BL/6 mouse assessed as mean serum ALT levels at 30 mg/kg, po twice daily administered 24 hrs post viral challenge measured on day 3 of viral infection
In short: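 Subcutaneous PTV infection was followed by oral gavage twice daily with drug suspended in 0.4% CMC. Serum was collected from 5 sacrificed mice per group (10 placebo) on day 3 or 4. ALT activity was measured by kinetic assay, and sham-infected mice set the baselines.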

Pichinde virus [9] = assay: Antiviral activity against Pichinde virus An 4763 infected Syrian golden hamster assessed as animals with detectable virus level in serum at 50 mg/kg, po twice daily for 7 days administered 24 hrs post viral-challenge measured on day 7 of viral infection; in short: as §4
Pichinde virus [10] = assay: Antiviral activity against Pichinde virus An 4763 infected Syrian golden hamster assessed as mean viral titer per 0.1 g of liver at 20 mg/kg, po twice daily for 7 days administered 72 hrs post viral-challenge measured on day 7 of viral infection; in short: as §4
Punta Toro virus [11] = assay: Antiviral activity against 500 PFU Punta Toro virus Adames infected C57BL/6 mouse assessed as animals with detectable virus level in serum at 10 mg/kg, po twice daily administered 24 hrs post viral challenge measured on day 3 of viral infection; in short: as §3
Punta Toro virus [12] = assay: Antiviral activity against Punta Toro virus Adames infected Syrian golden hamster assessed as mean viral titer per 0.1 g of liver at 30 mg/kg, […] measured on day 4 of viral infection; settings: route oral
Punta Toro virus [13] = assay: Antiviral activity against 500 PFU Punta Toro virus Adames infected C57BL/6 mouse assessed as mean day of death at 10 mg/kg, po twice daily for 5 days administered 24 hrs post viral challenge
In short: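 Groups of 15 mice (25–30 placebo) were inoculated subcutaneously with PTV. Drug in 0.4% carboxymethylcellulose was given by oral gavage twice daily.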

Pichinde virus [14] = assay: Antiviral activity against Pichinde virus An 4763 infected Syrian golden hamster assessed as animals with detectable virus level in serum at 20 mg/kg, po twice daily for 7 days administered 24 hrs post viral-challenge measured on day 7 of viral infection; in short: as §4
Punta Toro virus [15] = assay: Antiviral activity against 50 PFU Punta Toro virus Adames infected C57BL/6 mouse assessed as animals with detectable virus level in liver at 10 mg/kg, po twice daily administered 24 hrs post viral challenge measured on day 3 of viral infection; in short: as §3
Pichinde virus [16] = assay: Antiviral activity against Pichinde virus An 4763 infected Syrian golden hamster assessed as animals with detectable virus level in liver at 20 mg/kg, po twice daily for 7 days administered 24 hrs post viral-challenge measured on day 7 of viral infection; in short: as §4
Pichinde virus [17] = assay: Antiviral activity against Pichinde virus An 4763 infected Syrian golden hamster assessed as mean serum ALT levels at 50 mg/kg, po twice daily for 7 days administered 24 hrs post viral-challenge measured on day 7 of viral infection; in short: as §1
Punta Toro virus [18] = assay: Antiviral activity against 5000 PFU Punta Toro virus Adames infected C57BL/6 mouse assessed as mean day of death at 30 mg/kg, po twice daily for 5 days administered 24 hrs post viral challenge
In short: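 PTV was inoculated subcutaneously into mice in groups of 15 (25–30 placebo). Dosing was by oral gavage twice daily for 5–7 days, with T-705 suspended in 0.4% CMC and ribavirin in saline. Remaining animals were observed 21–28 days for survival and day of death. Test doses had first been checked for tolerance in uninfected animals.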

Pichinde virus [19] = assay: Antiviral activity against Pichinde virus An 4763 infected Syrian golden hamster assessed as animals with detectable virus level in serum at 50 mg/kg, po twice daily for 7 days administered 72 hrs post viral-challenge measured on day 7 of viral infection; in short: as §4
Punta Toro virus [20] = assay: Antiviral activity against 5000 PFU Punta Toro virus Adames infected C57BL/6 mouse assessed as animals with detectable virus level in serum at 10 mg/kg, po twice daily administered 24 hrs post viral challenge measured on day 3 of viral infection; in short: as §2

| SMILES | Activity (Pichinde virus [1]) [IU/L] | log10CCID50 (Punta Toro virus [2]) | Activity (Punta Toro virus [3]) [%] | log10CCID50 (Punta Toro virus [4]) | Activity (Punta Toro virus [5]) [IU/L] | Activity (Pichinde virus [6]) [IU/L] | log10CCID50 (Pichinde virus [7]) | Activity (Punta Toro virus [8]) [IU/L] | Activity (Pichinde virus [9]) [%] | log10CCID50 (Pichinde virus [10]) | Activity (Punta Toro virus [11]) [%] | log10CCID50 (Punta Toro virus [12]) | Activity (Punta Toro virus [13]) [days] | Activity (Pichinde virus [14]) [%] | Activity (Punta Toro virus [15]) [%] | Activity (Pichinde virus [16]) [%] | Activity (Pichinde virus [17]) [IU/L] | Activity (Punta Toro virus [18]) [days] | Activity (Pichinde virus [19]) [%] | Activity (Punta Toro virus [20]) [%] |
| --- | --- | --- | --- | --- | --- | --- | --- | --- | --- | --- | --- | --- | --- | --- | --- | --- | --- | --- | --- | --- |
| NC(=O)c1ncn([C@@H]2O[C@H](CO)[C@@H](O)[C@H]2O)n1 [RIBAVIRIN] | 15 | 6.7 | 60 | <4.2 | 450 | 30 | 6 | 131 | 40 | 6.8 | 100 | <2.8 | 5 | 80 | 40 | 100 | 26 | 5 | 100 | 100 |
| NC(=O)c1nc(F)cnc1O [FAVIPIRAVIR] | 411 | 7.1 | 100 | <3.3 | 900 | 30 | >8.4 | 199 | 80 | >8.6 | 100 | <3.5 | 4.7 | 100 | 0 | 100 | 61 | 5 | 100 | 80 |
